Here are results for 19 molecules from ChEMBL document CHEMBL3259788, “Influence of the alkylsulfonylamino substituent located at the 6-position of 2,2-dimethylchromans structurally related to cromakalim: from potassium channel openers to calcium entry blockers?” (Eur J Med Chem, 2014).

The source made the active and inactive calls. The calls are words filed in the database; no cut-off is given here.

A word on the EC50: it is the concentration needed to bring the measured effect to its halfway point.

Experiment [1] has as its system Thoracic aorta. In words: Myorelaxant activity in endothelium-free rat thoracic aorta assessed as inhibition of 80 mM of KCl-induced contraction. In kind it is functional, tissue-based. In a few lines:
(§1)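 Transverse thoracic aorta rings (3–4 mm), cleaned of fat and connective tissue and equilibrated 60 min, recorded isometrically by force transducer. Contraction induced with 30 or 80 mM KCl. After tension stabilized, drug added cumulatively up to maximal relaxation or 300 µM. Glibenclamide at 1 or 10 µM present throughout where stated. EC50 is the concentration giving 50% inhibition of the KCl plateau, from concentration-response curves. Mean ± SEM (n).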

Experiment [2] concerns Thoracic aorta. In words: Myorelaxant activity in endothelium-free rat thoracic aorta assessed as inhibition of 30 mM of KCl-induced contraction in presence of 1 uM of KATP channel blocker glibenclamide. It is filed as functional, tissue-based. In a few lines:
as §1

For experiment [3], the system named is Thoracic aorta. In words: Myorelaxant activity in endothelium-free rat thoracic aorta assessed as inhibition of 30 mM of KCl-induced contraction in presence of 10 uM of KATP channel blocker glibenclamide. It is filed as functional, tissue-based. In a few lines: as §1
Experiment [4] in a line: Inhibition of glucose-induced insulin secretion in rat pancreatic islets assessed as residual insulin release level at 10 uM preincubated for 30 mins measured after 90 mins radioimmunology analysis. It is filed as functional. In a few lines:
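Batches of 10 rat islets preincubated 30 min at 37 °C in bicarbonate salt medium with 2.8 mM glucose and 0.5% albumin, gassed O2/CO2 (95/5). Then incubated 90 min at 37 °C with 16.7 mM glucose plus drug. Insulin measured by radioimmunoassay against a rat insulin standard and expressed as % of drug-free 16.7 mM glucose control. Mean ± SEM (n).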

For experiment [5], the system named is Thoracic aorta. In words: Effect on 86Rb fractional flow rate in endothelium-free rat thoracic aorta at 25 to 100 uM. It is filed as functional, tissue-based. In a few lines:
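Prelabelled 86Rb (42K substitute) efflux: pairs of 2 mm aortic rings preincubated 30 min at 37 °C in bicarbonate salt solution gassed O2/CO2 (95/5), loaded 60 min with 86Rb, washed, then perifused at 1.0 mL/min with 30 mM K+ medium throughout. Effluent collected per min from 31st to 90th min. Fractional outflow rate (% of instantaneous ring content per min) from scintillation counts.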

Experiment [6] has as its system Thoracic aorta. In words: Inhibition of 80 mM of KCl-induced Ca2+ outflow in endothelium-free rat thoracic aorta assessed 45Ca outflow per min at 30 uM (reference value: 6.06 +/- 0.36%). Also on record: scale not given: the % may be the effect or the level left. It is filed as functional.
For experiment [7], the system named is Thoracic aorta. In words: Myorelaxant activity in endothelium-free rat thoracic aorta assessed as inhibition of 30 mM of KCl-induced contraction. It is filed as functional, tissue-based. In a few lines: as §1
In experiment [8] the test system is Thoracic aorta. In words: Ratio of EC50 for myorelaxant activity in endothelium-free rat thoracic aorta presence of 10 uM of KATP channel blocker glibenclamide to EC50 for myorelaxant activity in endothelium-free rat thoracic aorta absence of KATP channel blocker glibenclamide. In kind it is functional. The method, boiled down:
as §1

The subject of experiment [9] is Thoracic aorta. In words: Ratio of EC50 for myorelaxant activity in endothelium-free rat thoracic aorta presence of 1 uM of KATP channel blocker glibenclamide to EC50 for myorelaxant activity in endothelium-free rat thoracic aorta absence of KATP channel blocker glibenclamide. It is filed as functional. The method, boiled down: as §1

As to `CC1(C)CC(NC(=S)Nc2cccc(Cl)c2)c2cc(NS(C)(=O)=O)ccc2O1` (centres undefined), the EC50 came out at 16.8 µM in the experiment with Thoracic aorta [1], 16.6 µM in the experiment with Thoracic aorta [2], 15.7 µM in the experiment with Thoracic aorta [3] and 9.8 µM in the experiment with Thoracic aorta [7]. Also, the figures for the Activity (in experiment [4]; in the experiment with Thoracic aorta [6]) were 69.2% and 3.68%, respectively. Moreover, in the experiment with Thoracic aorta [5], the outcome was inactive. The inhibition entry in the experiment on Thoracic aorta [7] is “Dose-dependent effect”.

In the case of `CC1(C)CC(NC(=S)Nc2cccc(C#N)c2)c2cc(NS(C)(=O)=O)ccc2O1` (centres undefined), the Activity in [4] was 91.7%. The EC50 in the experiment with Thoracic aorta [7] was determined as 9.8 µM.

`CC1(C)CC(NC(=O)Nc2cccc(C#N)c2)c2cc(NS(C)(=O)=O)ccc2O1` (centres undefined): the Activity in [4] is on record as 84.4%. The EC50 in the experiment with Thoracic aorta [7] turned out to be 9.3 µM.

With `CCS(=O)(=O)Nc1ccc2c(c1)C(NC(=O)Nc1ccc(Cl)cc1)CC(C)(C)O2` (centres undefined), the Activity in [4] is listed as 78.1%. Further, in the experiment on Thoracic aorta [7], the EC50 was greater than 10 µM.

As to `CCS(=O)(=O)Nc1ccc2c(c1)C(NC(=S)Nc1cccc(C#N)c1)CC(C)(C)O2` (centres undefined), in [4], the Activity is on record as 64.7%. For the same molecule, in the experiment with Thoracic aorta [7], the EC50 turned out to be 12.1 µM.

Consider `CC1(C)CC(NC(=O)Nc2cccc(Cl)c2)c2cc(NS(C)(=O)=O)ccc2O1` (centres undefined), for which, in [4], the Activity was 94.5%. Moreover, the EC50 in the experiment on Thoracic aorta [7] came to 15.2 µM.

Take `COc1ccc(CCN(C)CCCC(C#N)(c2ccc(OC)c(OC)c2)C(C)C)cc1OC` (centres undefined) [VERAPAMIL]: the EC50 in the experiment on Thoracic aorta [1] was found to be 0.052 µM; in the experiment with Thoracic aorta [2] it was 0.038 µM; in the experiment with Thoracic aorta [3], 0.035 µM; with Thoracic aorta [7], 0.031 µM. The inhibition result in the experiment on Thoracic aorta [7] is “Dose-dependent effect”.

On to `CC1(C)CC(NC(=S)Nc2ccc(Cl)cc2)c2cc(NS(C)(=O)=O)ccc2O1` (centres undefined), for which the Activity in experiment [4] is 63.9%. The 50% effective concentration (EC50) in the experiment on Thoracic aorta [7] was found to be 11.6 µM.

Take `CCS(=O)(=O)Nc1ccc2c(c1)C(NC(=S)Nc1ccc(C#N)cc1)CC(C)(C)O2` (centres undefined): the Activity in [4] is 57.9%. Further, in the experiment with Thoracic aorta [7], the EC50 came out at 12 µM.

`CCS(=O)(=O)Nc1ccc2c(c1)C(NC(=O)Nc1cccc(Cl)c1)CC(C)(C)O2` (centres undefined): in experiment [4], the Activity is 72.1%. Further, the EC50 in the experiment with Thoracic aorta [7] stood at 17.2 µM.

As for `CCS(=O)(=O)Nc1ccc2c(c1)C(NC(=O)Nc1cccc(C#N)c1)CC(C)(C)O2` (centres undefined), in [4], the Activity is given as 75.6%. Further, the concentration giving a half-maximal response (EC50) in the experiment on Thoracic aorta [7] was determined as 9.5 µM.

`CC1(C)CC(NC(=O)Nc2ccc(C#N)cc2)c2cc(NS(C)(=O)=O)ccc2O1` (centres undefined): the Activity in [4] is 81.6%. In the experiment with Thoracic aorta [7], the EC50 was found to be 19.8 µM.

As to `CC1(C)CC(NC(=S)Nc2ccc(C#N)cc2)c2cc(NS(C)(=O)=O)ccc2O1` (centres undefined), the Activity in experiment [4] was 81.7%. Further, the EC50 in the experiment on Thoracic aorta [7] is 11.6 µM.

`CC1=Nc2ccc(Cl)cc2S(=O)(=O)N1` [DIAZOXIDE]: the results for the “Ratio EC50” value in the experiment on Thoracic aorta [8] and in the experiment on Thoracic aorta [9] were 8 and 4.4, respectively. Moreover, the figures for the EC50 with Thoracic aorta [1] and in the experiment on Thoracic aorta [7] were greater than 300 µM and 26.1 µM, respectively. Moreover, the inhibition result in the experiment on Thoracic aorta [2] and with Thoracic aorta [3] was “Dose-dependent effect” each time. In addition, in experiment [4], the Activity was 80.8%.

Turning to `CCS(=O)(=O)Nc1ccc2c(c1)C(NC(=S)Nc1cccc(Cl)c1)CC(C)(C)O2` (centres undefined), the Activity in [4] is reported as 54.3%. Also, the EC50 in the experiment on Thoracic aorta [7] was 9.8 µM.

Turning to `CCS(=O)(=O)Nc1ccc2c(c1)C(NC(=O)Nc1ccc(C#N)cc1)CC(C)(C)O2` (centres undefined), the Activity in experiment [4] turned out to be 73.6%. Besides, the EC50 with Thoracic aorta [7] is 11.8 µM.

Regarding `CC1(C)Oc2ccc(C#N)cc2C(N2CCCC2=O)C1O` (racemic) [CROMAKALIM], the entries for the “Ratio EC50” value in the experiment with Thoracic aorta [8] and in the experiment with Thoracic aorta [9] were 130 and 10, respectively. Besides, the EC50 with Thoracic aorta [1] came out at 138 µM; in the experiment on Thoracic aorta [2] it was 2.5 µM; in the experiment on Thoracic aorta [3] it was 28.8 µM; with Thoracic aorta [7] it was 0.13 µM. The inhibition entry with Thoracic aorta [2] and with Thoracic aorta [3] was “Dose-dependent effect” in each case. In addition, the Activity in experiment [4] turned out to be 94.4%.

With `CC1(C)CC(NC(=O)Nc2ccc(Cl)cc2)c2cc(NS(C)(=O)=O)ccc2O1` (centres undefined), the Activity in experiment [4] amounted to 88.5%. In addition, in the experiment on Thoracic aorta [7], the concentration giving a half-maximal response (EC50) is greater than 30 µM.

For the molecule `CCS(=O)(=O)Nc1ccc2c(c1)C(NC(=S)Nc1ccc(Cl)cc1)CC(C)(C)O2` (centres undefined), the Activity in experiment [4] came out at 49.1%. The EC50 with Thoracic aorta [7] worked out at 5.1 µM.
